Laboratory results: BindingDB's records for doi:10.1021/jm990396t (Glaxo Wellcome Research and Development, 2000)

What follows are compounds tested against Kynurenine 3-monooxygenase (Rattus norvegicus, UniProt O88867) (assay: Inhibition of Kynurenine-3-hydroxylase enzyme isolated from the rat liver).
Chain of Kynurenine 3-monooxygenase (O88867 whole entry): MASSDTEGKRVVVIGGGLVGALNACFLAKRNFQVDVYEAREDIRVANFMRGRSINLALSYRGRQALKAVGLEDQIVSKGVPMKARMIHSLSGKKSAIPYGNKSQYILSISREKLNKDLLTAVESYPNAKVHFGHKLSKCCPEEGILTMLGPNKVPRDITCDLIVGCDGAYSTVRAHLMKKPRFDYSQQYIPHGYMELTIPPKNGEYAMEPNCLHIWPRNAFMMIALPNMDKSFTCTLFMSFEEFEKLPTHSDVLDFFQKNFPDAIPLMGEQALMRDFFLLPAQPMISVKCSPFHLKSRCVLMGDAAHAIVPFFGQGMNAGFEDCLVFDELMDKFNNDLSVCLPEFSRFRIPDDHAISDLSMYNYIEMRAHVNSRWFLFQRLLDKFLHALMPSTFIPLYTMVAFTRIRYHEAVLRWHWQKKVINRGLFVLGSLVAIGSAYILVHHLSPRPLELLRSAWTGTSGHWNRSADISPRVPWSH
In short: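 Enzyme source: P2 mitochondrial pellet from rat liver, resuspended in 0.32 M sucrose. Activity measured as ³HOH release from 3-[³H]-L-kynurenine at its K_m concentration, 37 °C, under conditions linear with time and enzyme protein. Five inhibitor concentrations tested. IC50 taken as the mean of at least 2 experiments run in duplicate, with variation <20%.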
`COC(=O)C(=O)CC(=O)c1ccc(Cl)c(Cl)c1` [4-(3,4-Dichloro-phenyl)-2-hydroxy-4-oxo-but-2-enoic acid methyl ester] showed an IC50 of 1900 nM. With `O=C(O)C(=O)CC(=O)c1cccc(Br)c1` [(Z)-4-(3-Bromo-phenyl)-2-hydroxy-4-oxo-but-2-enoic acid] the IC50 was 1700 nM. `COC(=O)C(=O)CC(=O)c1cccc(Cl)c1` [4-(3-Chloro-phenyl)-2-hydroxy-4-oxo-but-2-enoic acid methyl ester] showed an IC50 of 1900 nM. `COC(=O)C(=O)CC(=O)c1ccc(Br)cc1` [4-(4-Bromo-phenyl)-2-hydroxy-4-oxo-but-2-enoic acid methyl ester] gave an IC50 of 1900 nM.
